Calls of active or inactive are those of the source.
Tests used:
[1] = Half life in swine brain at 10 uM after 30 to 60 mins by LC-MS/MS analysis; type: ADME, tissue-based, Sus scrofa; conditions: pig
Summary of the method: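 Prodrugs at 10 µM spiked into swine brain homogenate (1% w/v) and incubated at 37 °C with orbital shaking. Triplicate aliquots were taken at 0, 30 and 60 min and quenched with ice-cold acetonitrile containing losartan IS. Prodrug was measured by LC-MS/MS as the analyte/IS peak-area ratio. t1/2 = 0.693/Kel, with Kel the slope of ln % remaining versus time.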

Plasma [2] = assay: Unbound plasma concentration in swine at 1.6 mg/kg, iv infusion via saphenous vein after 60 mins by LC-MS/MS analysis; type: ADME, organism-based, Sus scrofa; conditions: pig, in vivo, 1 h
Summary of the method: (§1)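 Swine, n = 2/dose. Dosing was iv infusion over 1 h (1.6 mg/kg or molar equivalent), with brain and plasma taken 60 min post-infusion and totals measured by LC–MS/MS after dabsyl derivatisation. Free levels were calculated from the totals using ultrafiltration-derived bound fractions for brain and plasma (10 µM, 37 °C, 30 min).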

[3] = Ratio of total drug level in swine cerebrospinal fluid to unbound plasma concentration in swine at 1.6 mg/kg, iv infusion via saphenous vein after 60 mins by LC-MS/MS analysis; type: ADME, organism-based, Sus scrofa; conditions: pig, in vivo, 1 h
[4] = Ratio of unbound drug level in swine brain to plasma at 1.6 mg/kg, iv infusion via saphenous vein after 60 mins by LC-MS/MS analysis; type: ADME, organism-based, Sus scrofa; conditions: pig
Summary of the method: (§2)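 Free DON was derived from total swine brain and plasma levels at 60 min after 1.6 mg/kg-equivalent iv infusion. Unbound fraction came from ultrafiltration: DON 10 µM spiked into swine plasma or brain homogenate, 30 min at 37 °C, centrifuged through a 30 kDa cut-off filter at 37 °C for 45 min. fu = Cu/Ct × 100 by LC-MS/MS.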

[5] = Unbound drug level in swine brain at 1.6 mg/kg, iv infusion via saphenous vein after 60 mins by LC-MS/MS analysis; type: ADME, organism-based, Sus scrofa; conditions: pig, in vivo, 1 h; summary of the method: as §1
[6] = AUC (0 to t) in swine at 1.6 mg/kg, iv infusion via saphenous vein after 5 to 60 mins by LC-MS/MS analysis; type: ADME, organism-based, Sus scrofa; conditions: pig, in vivo
Summary of the method: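 DON (1.6 mg/kg) or molar-equivalent prodrug in sterile saline with 5% ethanol and 5% Tween 80, given as 1 h iv infusion via saphenous catheter to swine (n = 1/dose). Plasma from jugular central venous catheter at predose, 5, 15, 30, 45, 60 min. DON extracted with methanol plus glutamate-d5 IS, dabsyl chloride derivatized, quantified by LC-MS/MS; AUC0–t from plasma profile.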

[7] = Ratio of total drug level in swine brain to plasma at 1.6 mg/kg, iv infusion via saphenous vein after 60 mins by LC-MS/MS analysis; type: ADME, organism-based, Sus scrofa; conditions: pig, read-out: BPR
Summary of the method: (§3)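 Terminal swine study using the same 1 h iv dosing, 1.6 mg/kg DON or molar equivalent (n = 2/dose). Animals were euthanized with pentobarbital/phenytoin at 60 min postinfusion. Plasma and full-thickness frontal cortex were collected. DON was quantified by LC-MS/MS after methanol extraction with glutamate-d5 IS and dabsyl chloride derivatization. Values are mean ± SEM.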

[8] = Total drug uptake in swine cerebrospinal fluid at 1.6 mg/kg, iv infusion via saphenous vein after 60 mins by LC-MS/MS analysis; type: ADME, organism-based, Sus scrofa; conditions: pig, read-out: Drug uptake
Summary of the method: (§4)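 Swine received DON 1.6 mg/kg or molar-equivalent prodrug by 1 h iv saphenous infusion in saline/5% ethanol/5% Tween 80 (n = 1/dose). Plasma was sampled via jugular catheter. CSF was taken from the cisterna magna at 60 min postdose. DON was methanol-extracted, dabsyl-derivatized and quantified by LC-MS/MS.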

[9] = Ratio of total drug level in swine cerebrospinal fluid to plasma at 1.6 mg/kg, iv infusion via saphenous vein after 60 mins by LC-MS/MS analysis; type: ADME, organism-based, Sus scrofa, CSF/Plasma; conditions: pig; summary of the method: as §4
[10] = Total drug uptake in swine brain at 1.6 mg/kg, iv infusion via saphenous vein after 60 mins by LC-MS/MS analysis; type: ADME, organism-based, Sus scrofa; conditions: pig, in vivo, 1 h
Summary of the method: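 Anaesthetised swine, n = 2/dose. Infusion iv via saphenous vein over 1 h at 1.6 mg/kg or molar equivalent, in saline with 5% ethanol and 5% Tween 80. Animals were euthanised 60 min post-infusion and frontal cortex sampled. Extraction used methanol with glutamate-d5, then dabsyl chloride derivatisation (pH 9.0, 60 °C, 15 min) and LC–QTOF-MS.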

[11] = Ratio of total drug level in swine cerebrospinal fluid to unbound drug level in swine brain at 1.6 mg/kg, iv infusion via saphenous vein after 60 mins by LC-MS/MS analysis; type: ADME, organism-based, Sus scrofa; conditions: pig, in vivo, 1 h; summary of the method: as §2
[12] = Fraction unbound in swine brain at 1.6 mg/kg, iv infusion via saphenous vein after 60 min post-infusion by LC-MS/MS analysis; type: ADME, organism-based, Sus scrofa; conditions: pig, in vivo, 1 h
[13] = Total plasma concentration in swine at 1.6 mg/kg, iv infusion via saphenous vein after 60 mins by LC-MS/MS analysis; type: ADME, organism-based, Sus scrofa; conditions: pig; summary of the method: as §3
[14] = Protein binding in swine brain at 10 uM after 30 mins by ultrafiltration method; type: ADME, tissue-based, Sus scrofa; conditions: pig, 0.5 h
Summary of the method: (§5)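 Drug was spiked at 10 µM into swine plasma or swine brain homogenate and held 30 min at 37 °C. Samples were ultrafiltered (30 kDa cutoff) by centrifugation for 45 min at 37 °C, 1800g. Filtrate and unfiltered matrix were extracted and quantified by LC–MS/MS. Fraction unbound = Cu/Ct × 100.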

Plasma [15] = assay: Protein binding in swine plasma at 10 uM after 30 mins by ultrafiltration method; type: ADME, cell-free, Sus scrofa; conditions: pig, 0.5 h; summary of the method: as §5
Mus musculus [16] = assay: Toxicity in EcoHIV-infected C57BL/6J mouse assessed as change in body weight at 1 mg/kg, […] starting 1 day prior to EcoHIV infection and continuing every other day till day 30 measured after 30 days post infection; type: organism-based; conditions: in vivo, 720 h
Mus musculus [17] = assay: (§6) Decrease in cognitive decline in C57BL/6J mouse EcoHIV associated neurocognitive disorder model assessed as decrease in latency to escape to hidden platform at 1 mg/kg, […] starting 1 day prior to EcoHIV infection and continuing every other day till day 30 measured after 30 days post infection by radial arm water maze test; type: functional, organism-based
Mus musculus [18] = assay: Toxicity in EcoHIV-infected C57BL/6J mouse assessed as diarrhea at 1 mg/kg, […] starting 1 day prior to EcoHIV infection and continuing every other day till day 30 measured after 30 days post infection; type: organism-based; conditions: in vivo, 720 h
Mus musculus [19] = assay: Toxicity in EcoHIV-infected C57BL/6J mouse assessed as change in motor function at 1 mg/kg, […] starting 1 day prior to EcoHIV infection and continuing every other day till day 30 measured after 30 days post infection; type: organism-based; conditions: in vivo, 720 h
[20] = tested on: Human immunodeficiency virus; assay: Increase in EcoHIV viral DNA load in infected C57BL/6J mouse spleen at 1 mg/kg, […] starting 1 day prior to EcoHIV infection and continuing every other day till day 30 measured after 30 days post infection by qPCR method; type: organism-based; conditions: in vivo, 720 h
Mus musculus [21] = assay: Toxicity in EcoHIV-infected C57BL/6J mouse assessed as change in visual impairment at 1 mg/kg, […] starting 1 day prior to EcoHIV infection and continuing every other day till day 30 measured after 30 days post infection; type: organism-based; conditions: in vivo, 720 h
[22] = tested on: Human immunodeficiency virus; assay: Effect on EcoHIV viral DNA load in infected C57BL/6J mouse brain at 1 mg/kg, […] starting 1 day prior to EcoHIV infection and continuing every other day till day 30 measured after 30 days post infection by qPCR method; type: organism-based; conditions: in vivo, 720 h
Mus musculus [23] = assay: Effect on latency to escape to visible platform in C57BL/6J mouse EcoHIV associated neurocognitive disorder model at 1 mg/kg, […] starting 1 day prior to EcoHIV infection and continuing every other day till day 30 measured after 30 days post infection by radial arm water maze test; type: organism-based; conditions: in vivo, 720 h
Summary of the method: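 Same mice, dosing and EcoHIV or sham inoculation as the maze study. After the hidden-platform radial arm water maze testing, latency to reach a visible platform in the same context was timed. This serves as a control for vision, motivation and swimming ability.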

Mus musculus [24] = assay: as §6, with “number of errors across learning trial 1” for “latency”, “4 and retention trial” for “escape to hidden platform”; type: functional, organism-based
Summary of the method: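 Male C57BL/6J mice, 5 weeks old, n = 8/group. Dosing was 1 mg/kg ip every other day, starting 1 day before ip EcoHIV (2 × 10^6 pg p24) or PBS sham, and continued through testing. From day 30 p.i., radial arm water maze: daily four 60 s learning trials, then a 60 s retention test after 30 min rest. Hidden platform arm rotated daily. Values are last-3-day averages.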

| SMILES | half-life at 10 µM [1] [min] | Cp(f) (Plasma [2]) [µM] | Kp uu at 1 h [4] | Drug uptake(free) [5] [nmol/g] | AUC(0-t) [6] [µM·h] | concentration at 1 h [8] [µM] | Kp at 1 h [9] | Drug uptake [10] [nmol/g] | Drug uptake(free) [12] [nmol/g] | concentration at 1 h [13] [µM] | other results |
| --- | --- | --- | --- | --- | --- | --- | --- | --- | --- | --- | --- |
| CC(C)OC(=O)[C@H](CCC(=O)C=[N+]=[N-])NC(=O)OC(C)(C)OC(=O)C(C)(C)C | 291 |  |  |  |  |  |  |  |  |  |  |
| CC(C)OC(=O)[C@H](CCC(=O)C=[N+]=[N-])NC(=O)OC(OC(=O)C(C)(C)C)c1ccccc1 (some centres not stated) | 31 | 3.86 | 0.157 | 0.531 | 5.7 | 1.1 | 0.069 | 5.9 | 0.53 | 4.88 | Ratio [3]: 0.087; Kp at 1 h [7]: 1.38; Ratio [11]: 2.07 |
| CC(C)OC(=O)[C@H](CCC(=O)C=[N+]=[N-])NC(=O)O[C@H](C)OC(=O)C(C)(C)C | 75 |  |  |  | 8 |  |  |  |  |  |  |
| CC(C)OC(=O)[C@H](CCC(=O)C=[N+]=[N-])NC(=O)OC(OC(=O)C(C)(C)C)C(C)C (mixture of isomers) | 35 |  |  |  |  |  |  |  |  |  |  |
| [N-]=[N+]=CC(=O)CC[C@H](N)C(=O)O [6-DIAZO-5-OXO-L-NORLEUCINE] |  | 32.5 | 0.017 | 0.464 | 29.9 | 0.252 | 0.005 | 5.15 | 0.46 to 0.531 | 41.2 | PB [14]: 91%; PPB (Plasma [15]): 21%; Activity (Mus musculus [16]): Non-Toxic; Activity (Mus musculus [17]): Active; Activity (Mus musculus [18]): Non-Toxic; Activity (Mus musculus [19]): Non-Toxic; Activity [20]: Toxic; Activity (Mus musculus [21]): Non-Toxic; Activity [22]: Non-Toxic; Activity (Mus musculus [23]): Non-Toxic; Activity (Mus musculus [24]): Active |
